Assay results from different studies.
Protocols differ between the studies behind these lines.
SLC6A4: Sodium-dependent serotonin transporter (SLC6A4, Homo sapiens, UniProt P31645)
rep papain-like protease: Replicase polyprotein 1ab, papain-like protease (rep, Porcine epidemic diarrhea virus, UniProt P0C6Y4)

`N#CC[C@@]12C[C@@H]1[C@@H](n1cnc3c(NCCCCCCc4ccccc4)nc(I)nc31)[C@H](O)[C@@H]2O` has a Ki of 4.4 µM (SLC6A4; ligand displacement; radioligand).
`CC(C)C[C@H](NC(=O)[C@@H](N)[C@@H](C)O)C(=O)N[C@@H](CCC(N)=O)C(=O)N1CCC[C@H]1C(=O)N1CCC[C@H]1C(=O)N[C@@H](C)C(=O)N[C@@H](CO)C(=O)N[C@@H](CO)C(=O)N[C@@H](CCCNC(=N)N)C(=O)N[C@@H](CCCNC(=N)N)C(=O)N[C@@H](CCCNC(=N)N)C(=O)N[C@@H](Cc1c[nH]cn1)C(=O)N[C@@H](Cc1ccccc1)C(=O)N[C@@H](Cc1c[nH]cn1)C(=O)N[C@@H](Cc1c[nH]cn1)C(=O)N[C@@H](C)C(=O)N[C@@H](CC(C)C)C(=O)N1CCC[C@H]1C(=O)N1CCC[C@H]1C(=O)N[C@@H](C)C(=O)N[C@@H](CCCNC(=N)N)C(=O)O` has an EC50 of 0.653 µM (C3a anaphylatoxin chemotactic receptor (C3AR1, Homo sapiens, UniProt Q16581); β-arrestin recruitment; agonist).
The Kd of `O=C(NCc1ccc(Br)cc1)c1c[nH]c(-c2n[nH]c3ncccc23)c1` is reported as 0.0439 µM (E3 ubiquitin-protein ligase NEDD4 (Homo sapiens, UniProt P46934); binding; MST).
For `Cc1cc2[nH]cc(C(=O)O)c(=O)n2n1`, the Kd was over 20000 µM (Peptidyl-prolyl cis-trans isomerase F, mitochondrial (PPIF, Homo sapiens, UniProt P30405); binding; SPR).
For `O=C1CCC(N2Cc3cc(-c4cc5ccccc5cn4)ccc3C2=O)C(=O)N1` (stereo not drawn), the DC50 was 0.043 µM (WEE1/CRBN (Homo sapiens, UniProt P30291+Q96SW2); protein level; degrader).
With `O=C(NCc1cc(O)c(O)c(Br)c1)c1ccc(OC(F)(F)F)cc1` the IC50 was 9.96 µM (rep papain-like protease; enzyme activity; inhibitor; FRET).
The Ki of `CCOC(=O)[C@@]12C[C@@H]1[C@@H](n1cnc3c(NCCCCCCc4ccccc4)nc(I)nc31)[C@H](O)[C@@H]2O` is reported as 4.6 µM (SLC6A4; ligand displacement; radioligand).
`O=C(NCc1cc(O)c(O)c(Br)c1)c1ccc(Cl)s1` gave an IC50 of 2.73 µM (rep papain-like protease; enzyme activity; inhibitor; FRET).
`OC[C@@H]1O[C@@H](OC[C@H]2O[C@@H](OC/C=C/c3ccccc3)[C@H](O)[C@@H](O)[C@@H]2O)[C@H](O)[C@H]1O` gave a Kd of 7.57 µM (POU domain, class 3, transcription factor 3 (Homo sapiens, UniProt P20264); binding; SPR).
